# pEC50: −log10 of the molar value. Calls of active or inactive are those of the source. No cut-off for these calls is given here.
# Legend:
# [1] = Agonist activity at N-terminal his/SUMO tagged STING A230 in human THP-1 cells transfected with ISRE reporter assessed as increase in cGAMP-induced ISRE activation incubated for 48 hrs by luminescence based analysis; type: cell-based; settings: for EC50: thp-1; for pEC50: Homo sapiens, THP-1, 48 h, read-out: EC50
# [2] = Upregulation of IRF7 expression in human Primary macrophage transduced with lentivirus FG12-EFlp-EGFRt-p2A-STING A230 assessed as fold change measured after 6 hrs by RT-qPCR analysis; type: functional
# Method in brief: (§1)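 CD14+ monocytes from 3 healthy donors with STING G230 alleles were differentiated into macrophages with M-CSF. Cells were transduced with FG12-EF1p-EGFRt-p2A-STINGA230 lentivirus, mock-transduced or left untransduced. Three days after transduction they were stimulated for 6 h with DMSO vehicle or the agonist, and MX1 and IRF7 expression was measured by RT-qPCR.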
# THP-1 [3] = assay: Upregulation of MX1 expression in human THP-1 cells at 50 uM measured after 6 hrs by RT-qPCR analysis; type: functional, cell-based
# Method in brief: (§2)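 THP-1 cells, which carry homozygous STING HAQ, were treated for 6 h with vehicle or the agonist at 50 μM. Cells were then harvested, and MX1 and OAS1 expression was measured by RT-qPCR.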
# PBMC = assay: Induction of MX1 gene expression in human PBMC cells harbouring STING A230 allele at 50 uM measured after 6 hrs by RT-qPCR analysis; type: functional, cell-based
# Method in brief: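 Primary PBMCs from 15 independent healthy donors were exposed to 50 μM agonist for 6 h. The 2′,3′-cGAMP comparator was given at 1 μg/mL. Cells were then harvested, and MX1 expression was measured by RT-qPCR. Values come from the donor carrying the STINGA230 allele.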
# Macrophage [4] = assay: Upregulation of MX1 expression in human Primary macrophage measured after 6 hrs by RT-qPCR analysis; type: functional, cell-based; method in brief: as §1
# THP-1 [5] = assay: Upregulation of OAS1 expression in human THP-1 cells at 50 uM measured after 6 hrs by RT-qPCR analysis; type: functional, cell-based; method in brief: as §2
# [6] = Upregulation of MX1 expression in human Primary macrophage transduced with lentivirus FG12-EFlp-EGFRt-p2A-STING A230 assessed as fold change measured after 6 hrs by RT-qPCR analysis; type: functional; method in brief: as §1
# Macrophage [7] = assay: Upregulation of IRF7 expression in human Primary macrophage measured after 6 hrs by RT-qPCR analysis; type: functional, cell-based; method in brief: as §1
Structure (SMILES),EC50 [1],further results
COC(=O)CSc1nnc2c3c4c(sc3ncn12)CCCC4,Not Active,–
COC(=O)Cc1nnc2c3c(C)c(C)sc3ncn12,Not Active,–
COC(=O)CSc1nnc2c3c(C)c(C)sc3nc(C)n12,Not Active,–
CCc1cc2c(ncn3c(SCC(=O)OC)nnc23)s1,–,pEC50 [1]: 5.16
Cc1sc2ncn3c(SCC(=O)OC(C)(C)C)nnc3c2c1C,Not Active,–
COC(=O)CSc1nnc2c3cc(OC)c(OC)cc3ncn12,Not Active,–
COC(=O)C[S+]([O-])c1nnc2c3c(C)c(C)sc3ncn12 (configuration not stated),Not Active,–
COC(=O)CCc1nnc2c3c(C)c(C)sc3ncn12,Not Active,–
COC(=O)CSc1nnc2c3c(C)c(C)sc3ncn12,–,fold change (FC) [2]: 5; Activity (THP-1 [3]): Active; Activity (PBMC): Active; pEC50 [1]: 5.24; Activity (Macrophage [4]): inactive; Activity (THP-1 [5]): Active; fold change (FC) [6]: 10; Activity (Macrophage [7]): inactive
CCOC(=O)CSc1nnc2c3c(C)c(C)sc3ncn12,–,pEC50 [1]: 5.06
COCc1sc2ncn3c(SCC(=O)OC)nnc3c2c1C,–,pEC50 [1]: 4.63
COC(=O)COc1nnc2c3c(C)c(C)sc3ncn12,Not Active,–
COCc1c(C)sc2ncn3c(SCC(=O)OC)nnc3c12,Not Active,–
COC(=O)CCSc1nnc2c3c(C)c(C)sc3ncn12,Not Active,–
COC(=O)CNC(=O)n1cnc2sc(C)c(C)c2c1=O,Not Active,–
COC(=O)CSc1nnc2c3ccsc3ncn12,Not Active,–
Cc1sc2ncn3c(SCC(=O)OC(C)C)nnc3c2c1C,–,pEC50 [1]: 4.87
Cc1sc2ncn3c(Sc4nnn[nH]4)nnc3c2c1C,Not Active,–
COC(=O)CSc1ncc2c3c(C)c(C)sc3ncn12,Not Active,–
COC(=O)CSc1nnc2c3c(C)c(C)oc3ncn12,Not Active,–
COC(=O)CSc1nnc2c3c(C)c(C)n(C)c3ncn12,Not Active,–
COC(=O)CSc1nnc2c3c(C)c(C)sc3ccn12,Not Active,–
COC(=O)CSc1nnc2c3c4c(sc3ncn12)CCC4,–,pEC50 [1]: 5.14
COC(=O)CSc1nnc2c3c(C)c(Br)sc3ncn12,–,pEC50 [1]: 4.94
Cc1sc2ncn3c(SC4CCOC4=O)nnc3c2c1C (configuration not stated),Not Active,–

# — ChEMBL document CHEMBL5634197, “Structural Evaluations of a Selective Human STINGA230 Agonist and Its Use in Macrophage Immunotherapies” (ACS Med Chem Lett, 2024)
